Active and inactive are the calls of the source. No cut-off for these calls is given here.
Key:
PC-3 [1] = test: Cytotoxicity against human PC3 cells; assay type: functional, cell-based
Summary of the method: (§1)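 MTT viability assay. Cells were plated at 3 × 10³ cells/well and treated in triplicate with a range of concentrations, with final DMSO at 0.2%. After 48 h incubation, MTT (0.5 mg/mL) was added for a further 4 h at 37 °C. Formazan was read by optical density at 570 nm and percentage viability calculated.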

MCF7 [2] = test: Cytotoxicity against human MCF7 cells; assay type: functional, cell-based; summary of the method: as §1
HeLa [3] = test: Cytotoxicity against human HeLa cells; assay type: functional, cell-based; summary of the method: as §1
HeLa [4] = test: Cell cycle arrest in human HeLa cells assessed as cells at G0 phase at 1 uM measured after 24 hrs by propidium iodide/FACS analysis (reference value: 68.6%); assay type: functional
HeLa [5] = test: Cell cycle arrest in human HeLa cells assessed as cells at G1 phase at 1 uM measured after 24 hrs by propidium iodide/FACS analysis (reference value: 14.7%); assay type: functional
PC-3 [6] = test: Cytotoxicity against human PC3 cells at 50 uM measured after 48 hrs by MTT assay; assay type: cell-based; conditions: pc-3, 48 h; summary of the method: as §1
HeLa [7] = test: Cytotoxicity against human HeLa cells at 50 uM measured after 48 hrs by MTT assay; assay type: cell-based; summary of the method: as §1
HeLa [8] = test: Cell cycle arrest in human HeLa cells assessed as cells at G0 phase at 50 uM measured after 24 hrs by propidium iodide/FACS analysis (reference value: 68.6%); assay type: functional
HeLa [9] = test: Cell cycle arrest in human HeLa cells assessed as cells at G1 phase at 50 uM measured after 24 hrs by propidium iodide/FACS analysis (reference value: 14.7%); assay type: functional
MCF7 [10] = test: Inhibition of cell migration in human MCF7 cells at 80 uM for 24 hrs by wound healing assay; assay type: functional, cell-based
Summary of the method: (§2)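 Wound-healing (scratch) assay. Cells were seeded at 5.5 × 10⁵ cells/well in 6-well plates and grown overnight to a confluent monolayer. After 24 h serum starvation, the monolayer was scratched with a pipette tip, washed with serum-free medium and photographed at 0 h. Cells were then treated for 24 h in 1% serum medium with compound or DMSO vehicle. Scratched area was quantified in three random fields per treatment across three independent experiments.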

MCF7 [11] = test: Inhibition of cell migration in human MCF7 cells at 50 uM for 24 hrs by wound healing assay; assay type: functional, cell-based; summary of the method: as §2
PC-3 [12] = test: Inhibition of cell migration in human PC3 cells at 50 uM for 24 hrs by wound healing assay; assay type: functional, cell-based; summary of the method: as §2
PC-3 [13] = test: Inhibition of cell migration in human PC3 cells at 80 uM for 24 hrs by wound healing assay; assay type: functional, cell-based; summary of the method: as §2
HeLa [14] = test: Inhibition of cell migration in human HeLa cells at 80 uM for 24 hrs by wound healing assay; assay type: functional, cell-based; summary of the method: as §2
PC-3 [15] = test: Inhibition of colony formation in human PC3 cells at sub-lethal dose measured after 5 days by colony formation assay; assay type: functional, cell-based
Summary of the method: (§3)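 Clonogenic assay. Cells were seeded at 1 × 10³ cells/well in 6-well plates, and the medium was replaced after 24 h. Cells were then exposed to various concentrations of compound, alongside DMSO vehicle, for 5 days at 37 °C in 5% CO₂. Colonies were fixed with 4% paraformaldehyde, stained with 0.5% crystal violet, then counted and averaged over randomly chosen fields (n = 3).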

HeLa [16] = test: Inhibition of cell migration in human HeLa cells at 50 uM for 24 hrs by wound healing assay; assay type: functional, cell-based; summary of the method: as §2
HeLa [17] = test: Inhibition of colony formation in human HeLa cells at sub-lethal dose measured after 5 days by colony formation assay; assay type: functional, cell-based; summary of the method: as §3
HeLa [18] = test: Inhibition of colony formation in human HeLa cells measured after 5 days by colony formation assay; assay type: functional, cell-based; summary of the method: as §3

Question: How did the Activity (PC-3 [1]) turn out when `COc1cc(OC)c2c(=O)c(-c3ccccc3)cn(C)c2c1` was run?
Answer: Its Activity is “inactive”.

Question: And the Activity (MCF7 [2])?
Answer: The Activity was “inactive”.

Question: And the Activity (HeLa [3])?
Answer: The Activity was “inactive”.

Question: With `COc1cc(OC)c2c(O)c(-c3ccccc3)cnc2c1` as the compound, how does the Activity (PC-3 [1]) read?
Answer: The Activity was “inactive”.

Question: What about the Activity (MCF7 [2]) of the same compound?
Answer: Its Activity is “inactive”.

Question: What about the Activity (HeLa [3]) of the same compound?
Answer: The Activity was “inactive”.

Question: What does the source list for `CC[C@@]1(O)C(=O)OCc2c1cc1n(c2=O)Cc2cc3ccccc3nc2-1` [CAMPTOTHECIN]?
Answer: Activity (HeLa [4]): 68.6%; Activity (HeLa [5]): 17.7%

Question: For `CCn1cc(-c2ccccc2)c(=O)c2c(OC)cc(OC)cc21` [CRATAEMINE], which Activity (PC-3 [6]) is on record?
Answer: The Activity was “Non-toxic”.

Question: What about the Activity (HeLa [7]) of the same compound?
Answer: Its Activity is “Non-toxic”.

Question: What about the Activity (HeLa [8]) of the same compound?
Answer: The Activity was 76.8%.

Question: And the Activity (HeLa [9])?
Answer: The Activity was 17.2%.

Question: And the Activity (MCF7 [10])?
Answer: The Activity was “inactive”.

Question: What about the Activity (MCF7 [11]) of the same compound?
Answer: The Activity was “inactive”.

Question: What about the Activity (PC-3 [12]) of the same compound?
Answer: The Activity was “Active”.

Question: What about the Activity (PC-3 [13]) of the same compound?
Answer: The Activity was “Active”.

Question: What about the Activity (HeLa [14]) of the same compound?
Answer: Its Activity is “Active”.

Question: What about the Activity (PC-3 [15]) of the same compound?
Answer: Its Activity is “Active”.

Question: What about the Activity (HeLa [16]) of the same compound?
Answer: The Activity was “Active”.

Question: And the Activity (HeLa [17])?
Answer: Its Activity is “Active”.

Question: And the Activity (HeLa [18])?
Answer: Its Activity is “Dose-dependent effect”.

Question: `CC(C)[C@@H]1CC[C@@H](C)[C@H]2[C@@H]1C[C@H]1[C@@H]3CC=C4C[C@@H](O[C@@H]5O[C@H](CO)[C@@H](O)[C@H](O)[C@H]5O)CC[C@]4(C)[C@H]3CC[C@]21C` [CRATAENOSIDE] was tested. Which Activity (PC-3 [6]) did it give?
Answer: The Activity was “Non-toxic”.

Question: And the Activity (HeLa [7])?
Answer: The Activity was “Non-toxic”.

Question: And the Activity (HeLa [8])?
Answer: Its Activity is 63.5%.

Question: And the Activity (HeLa [9])?
Answer: Its Activity is 22.5%.

Question: What about the Activity (MCF7 [10]) of the same compound?
Answer: Its Activity is “inactive”.

Question: What about the Activity (MCF7 [11]) of the same compound?
Answer: Its Activity is “inactive”.

Question: And the Activity (PC-3 [12])?
Answer: Its Activity is “Active”.

Question: And the Activity (PC-3 [13])?
Answer: Its Activity is “Active”.

Question: What about the Activity (HeLa [14]) of the same compound?
Answer: The Activity was “Active”.

Question: And the Activity (PC-3 [15])?
Answer: Its Activity is “Active”.

Question: What about the Activity (HeLa [16]) of the same compound?
Answer: Its Activity is “Active”.

Question: What about the Activity (HeLa [17]) of the same compound?
Answer: Its Activity is “Active”.

Question: And the Activity (HeLa [18])?
Answer: Its Activity is “Dose-dependent effect”.

— ChEMBL document CHEMBL2321791, “A new cytotoxic quinolone alkaloid and a pentacyclic steroidal glycoside from the stem bark of Crataeva nurvala: study of anti-proliferative and apoptosis inducing property” (Eur J Med Chem, 2013)
